According to ChEMBL document CHEMBL1138596, “Synthesis and biological evaluation of novel 4-(hetero) aryl-2-piperazino quinazolines as anti-leishmanial and anti-proliferative agents” (Bioorg Med Chem Lett, 2009):
Converted amounts (≈) assume the structure as drawn.

Assays:
Vero = assay: Antiproliferative activity against african green monkey Vero cells by MTT assay; format: cell-based; details: Chlorocebus sabaeus
Method in brief: (§1)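 Twofold serial dilutions of compound up to a highest concentration of 50 µg/mL; viability read by MTT assay; panel of DU145 prostate, MCF-7 breast, KB oral epidermal, C33A cervical carcinoma lines and non-cancerous VERO cells.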

Leishmania donovani [1] = assay: Antileishmanial activity against Leishmania donovani MHOM/IN/Dd8 promastigotes assessed as luciferase activity after 72 hrs; format: functional, organism-based; details: MHOM/IN/Dd8, 72 h
Method in brief: (§2)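 L. donovani parasites transfected with firefly luciferase gene, maintained in medium 199 with 10% fetal calf serum, penicillin (50 U/ml) and streptomycin under G418 pressure; compounds tested at various concentrations against transgenic promastigotes and intracellular amastigotes; IC50 calculated by Probit analysis.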

Leishmania donovani [2] = assay: Antileishmanial activity against Leishmania donovani MHOM/IN/Dd8 amastigotes infected in mouse J774A1 cells assessed as luciferase activity after 48 hrs; format: functional, organism-based; details: for IC50: MHOM/IN/Dd8, J774.A1, 48 h; for Activity: J774.A1; method in brief: as §2
[3] = Cytotoxicity against mouse J774A1 cells; format: cell-based, J774.A1
Method in brief: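 Mouse macrophage line J-774-A-1; cytotoxicity read by MTT assay.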

MCF7 = assay: Antiproliferative activity against human MCF7 cells by MTT assay; format: functional, cell-based; method in brief: as §1
DU-145 = assay: Antiproliferative activity against human DU145 cells by MTT assay; format: functional, cell-based; method in brief: as §1
C-33-A = assay: Antiproliferative activity against human C33A cells by MTT assay; format: functional, cell-based; method in brief: as §1
KB = assay: Antiproliferative activity against human KB cells by MTT assay; format: functional, cell-based; method in brief: as §1
[4] = (§3) Selectivity index, ratio of CC50 for mouse J774A1 cells to IC50 for Leishmania donovani MHOM/IN/Dd8 amastigotes; format: functional, J774.A1
J774.A1 = assay: as §3; format: functional

IC50 (Leishmania donovani [1]) [µg/mL] | IC50 (Leishmania donovani [2]) [µg/mL] | IC50 (MCF7) [µg/mL] | IC50 (DU-145) [µg/mL] | IC50 (KB) [µg/mL] | Molecule | IC50 (Vero) [µg/mL] | CC50 [3] [µg/mL] | IC50 (C-33-A) [µg/mL] | Ratio CC50/IC50 [4] | Ratio CC50/IC50 (J774.A1) | Activity (Leishmania donovani [2])
3.79 (≈ 10.4 µM) | 4.28 (≈ 11.7 µM) | > 50 | > 50 | > 50 | COc1ccc(-c2nc(N3CCN(C)CC3)nc3ccccc23)c(OC)c1 | > 50 | 18 (≈ 49.4 µM) | > 50 | 4.21 |  | 
 |  |  |  |  | Sodium stilbogluconate |  |  |  |  | 6.38 | 
0.62 (≈ 1.73 µM) |  | > 50 | > 50 | > 50 | CN1CCN(c2nc(-c3cn(C)c4ccccc34)c3ccccc3n2)CC1 | > 50 | 1.03 (≈ 2.88 µM) | > 50 |  |  | Toxic
0.28 (≈ 0.815 µM) | 12.5 (≈ 36.4 µM) | > 50 | > 50 | > 50 | Cn1cc(-c2nc(N3CCNCC3)nc3ccccc23)c2ccccc21 | > 50 | 16 (≈ 46.6 µM) | > 50 | 1.28 |  | 
> 10 |  | > 50 | > 50 | > 50 | c1ccc2c(-c3c[nH]c4ccccc34)nc(N3CCCCC3)nc2c1 | > 50 |  | > 50 |  |  | 
0.624 (≈ 1.78 µM) | 5.11 (≈ 14.6 µM) | > 50 | > 50 | > 50 | COc1ccc(-c2nc(N3CCNCC3)nc3ccccc23)c(OC)c1 | > 50 | 3.98 (≈ 11.4 µM) | > 50 | 0.78 |  | 
0.25 (≈ 0.657 µM) |  | > 50 | > 50 | > 50 | COc1cc(OC)c(-c2nc(N3CCNCC3)nc3ccccc23)c(OC)c1 | > 50 |  | > 50 |  |  | Toxic
0.68 (≈ 1.98 µM) | 4.17 (≈ 12.1 µM) | 6 (≈ 17.5 µM) | 20.8 (≈ 60.6 µM) | 4.9 (≈ 14.3 µM) | CN1CCN(c2nc(-c3c[nH]c4ccccc34)c3ccccc3n2)CC1 | 22.3 (≈ 64.9 µM) | 7.27 (≈ 21.2 µM) | 11.5 (≈ 33.5 µM) | 1.74 |  | 
0.56 (≈ 1.7 µM) |  | 14.1 (≈ 42.8 µM) | 12.5 (≈ 37.9 µM) | 4 (≈ 12.1 µM) | c1ccc2c(-c3c[nH]c4ccccc34)nc(N3CCNCC3)nc2c1 | 8.9 (≈ 27 µM) | 3.11 (≈ 9.44 µM) | 8.2 (≈ 24.9 µM) |  |  | Toxic
6.2 (≈ 15.7 µM) | 12.4 (≈ 31.6 µM) | > 50 | > 50 | > 50 | COc1cc(OC)c(-c2nc(N3CCN(C)CC3)nc3ccccc23)c(OC)c1 | > 50 | > 100 | > 50 | >8.03 |  | 
1.72 (≈ 4.06 µM) | 12.3 (≈ 29.1 µM) | > 50 | > 50 | > 50 | Fc1ccc(N2CCN(c3nc(-c4c[nH]c5ccccc45)c4ccccc4n3)CC2)cc1 | > 50 | 23.4 (≈ 55.3 µM) | > 50 | 1.9 |  | 
1.8 (≈ 5.45 µM) | 25.1 (≈ 76.1 µM) | > 50 | > 50 | > 50 | c1ccc2c(-c3c[nH]c4ccccc34)nc(N3CCOCC3)nc2c1 | > 50 | 50.1 (≈ 152 µM) | > 50 | 1.99 |  | 
 |  |  |  |  | N=C(N)c1ccc(OCCCCCOc2ccc(C(=N)N)cc2)cc1 [PENTAMIDINE] |  |  |  | 2.07 |  | 
